Experiments:
Homo sapiens [1] = organism: Homo sapiens; assay: Concentration required to reduce ADP-induced platelet aggregation in platelet rich plasma by 50%.; assay type: functional
Method in brief: (§1)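 Human platelet-rich plasma was incubated for 1 min with varying test concentrations or vehicle, then aggregation was triggered with ADP. The response was followed turbidimetrically. IC50 is the concentration cutting the aggregation response by 50%, averaged from at least two determinations, with average error ±16%.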

Homo sapiens [2] = organism: Homo sapiens; assay: Concentration required to reduce ADP-induced platelet aggregation in platelet rich plasma by 50%; assay type: functional; method in brief: as §1
[3] = target: Integrin alpha-IIb/beta-3 (Homo sapiens, UniProt P05106+P08514); assay: Inhibition of fibrinogen binding to purified human alpha IIb beta-3 integrin (GP IIb-IIIa); assay type: protein-complex assay
Chain of Integrin alpha-IIb/beta-3 (P05106 27-788 limits assumed): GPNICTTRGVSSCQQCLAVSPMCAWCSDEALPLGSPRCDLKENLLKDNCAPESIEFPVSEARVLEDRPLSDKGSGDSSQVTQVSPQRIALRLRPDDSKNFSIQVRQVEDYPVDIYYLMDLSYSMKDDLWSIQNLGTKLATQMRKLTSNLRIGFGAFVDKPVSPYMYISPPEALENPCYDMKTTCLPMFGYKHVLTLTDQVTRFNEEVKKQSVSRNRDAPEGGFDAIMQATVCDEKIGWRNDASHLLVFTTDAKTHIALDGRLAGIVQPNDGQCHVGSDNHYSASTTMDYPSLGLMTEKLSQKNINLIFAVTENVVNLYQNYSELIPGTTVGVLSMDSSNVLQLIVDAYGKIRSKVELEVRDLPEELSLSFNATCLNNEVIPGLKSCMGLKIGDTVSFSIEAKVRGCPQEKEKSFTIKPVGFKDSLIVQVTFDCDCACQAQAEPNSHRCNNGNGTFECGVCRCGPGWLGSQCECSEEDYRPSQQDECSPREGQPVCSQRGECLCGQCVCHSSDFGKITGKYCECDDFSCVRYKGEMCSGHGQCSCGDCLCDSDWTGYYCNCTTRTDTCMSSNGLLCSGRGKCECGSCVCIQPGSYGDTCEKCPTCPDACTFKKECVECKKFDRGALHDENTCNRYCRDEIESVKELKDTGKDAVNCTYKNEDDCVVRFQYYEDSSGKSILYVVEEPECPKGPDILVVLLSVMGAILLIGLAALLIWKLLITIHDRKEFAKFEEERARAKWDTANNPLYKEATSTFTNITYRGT
Chain of Integrin alpha-IIb/beta-3 (P08514 32-887 limits assumed): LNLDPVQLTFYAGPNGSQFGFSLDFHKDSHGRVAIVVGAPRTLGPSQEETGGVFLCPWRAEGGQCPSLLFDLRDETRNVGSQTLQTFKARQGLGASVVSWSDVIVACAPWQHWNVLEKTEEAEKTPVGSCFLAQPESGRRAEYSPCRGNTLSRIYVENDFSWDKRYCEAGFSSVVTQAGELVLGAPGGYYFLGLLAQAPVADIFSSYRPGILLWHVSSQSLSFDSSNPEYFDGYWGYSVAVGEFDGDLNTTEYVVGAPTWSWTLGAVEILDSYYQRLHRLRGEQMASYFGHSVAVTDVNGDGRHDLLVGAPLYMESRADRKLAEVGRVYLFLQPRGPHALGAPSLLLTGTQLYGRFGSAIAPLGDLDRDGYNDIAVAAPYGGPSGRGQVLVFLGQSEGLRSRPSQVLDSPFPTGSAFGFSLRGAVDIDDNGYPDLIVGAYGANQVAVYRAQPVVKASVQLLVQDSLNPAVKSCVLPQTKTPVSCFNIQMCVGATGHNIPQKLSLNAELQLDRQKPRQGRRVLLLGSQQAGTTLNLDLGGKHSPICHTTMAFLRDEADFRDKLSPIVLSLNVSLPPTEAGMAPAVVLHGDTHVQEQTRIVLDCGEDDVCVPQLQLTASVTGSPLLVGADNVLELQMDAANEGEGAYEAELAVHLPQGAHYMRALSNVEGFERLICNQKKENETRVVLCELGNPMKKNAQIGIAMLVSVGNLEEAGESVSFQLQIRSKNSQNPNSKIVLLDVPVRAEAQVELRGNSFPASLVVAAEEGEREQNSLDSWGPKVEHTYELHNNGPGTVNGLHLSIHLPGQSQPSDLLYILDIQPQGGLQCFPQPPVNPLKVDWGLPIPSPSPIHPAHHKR
Chain of Integrin alpha-IIb/beta-3 (P08514 891-1039 limits assumed): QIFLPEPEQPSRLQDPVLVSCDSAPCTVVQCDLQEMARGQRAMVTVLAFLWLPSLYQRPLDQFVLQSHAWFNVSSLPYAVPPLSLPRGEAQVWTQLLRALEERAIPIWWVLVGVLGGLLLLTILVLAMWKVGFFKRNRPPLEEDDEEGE

[4] = Cmax (ng /mL) value after oral administration of 10 mg/kg in guinea pig.; assay type: ADME, organism-based, Cavia porcellus; parameters: dose 10 mg/kg, route oral; conditions: in vivo
Method in brief: (§2)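 Guinea pigs were fasted overnight and given a single 10 mg/kg oral gavage dose, formulated at 3 mg/mL in 50% poly(ethylene glycol) 300. Blood was drawn under isoflurane anesthesia into 3.8% trisodium citrate (9:1). Plasma was assayed by HPLC. AUC covers the 0-5 h time course, and Cmax is the peak plasma level.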

[5] = AUC (ng h/mL) value after oral administration of 10 mg/kg in guinea pig.; assay type: ADME, organism-based, Cavia porcellus; parameters: dose 10 mg/kg, route oral; conditions: plasma; method in brief: as §2
[6] = AUC(ng h/mL)values after oral administration of 10 mg/kg in guinea pig.; assay type: ADME, organism-based, Cavia porcellus; parameters: dose 10 mg/kg, route oral; conditions: plasma; method in brief: as §2
[7] = Cmax(ng /mL)values after oral administration of 10 mg/kg in guinea pig.; assay type: ADME, organism-based, Cavia porcellus; parameters: dose 10 mg/kg, route oral; conditions: in vivo; method in brief: as §2
[8] = Cmax(ng /mL)values after oral administration of 10 mg/kg in rat.; assay type: ADME, organism-based; parameters: dose 10 mg/kg, route oral; conditions: in vivo
Method in brief: (§3)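 Rats were fasted overnight and dosed once by oral gavage at 10 mg/kg, in vehicle of 50% poly(ethylene glycol) 300 at 3 mg/mL. Blood was collected under isoflurane into 3.8% trisodium citrate (9:1), and plasma was prepared for HPLC analysis. AUC refers to the sampled time course.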

[9] = AUC(ng h/mL)values after oral administration of 10 mg/kg in rat.; assay type: ADME, organism-based; parameters: dose 10 mg/kg, route oral; conditions: plasma; method in brief: as §3

N=C(N)c1ccc(C(=O)Nc2ccc3c(c2)CCC(CC(=O)O)C3=O)cc1 (stereo unspecified)
IC50 (Homo sapiens [1]): 0.02 mg/L
IC50 (Homo sapiens [2]): 0.06 µM

N=C(N)c1ccc(COc2ccc3c(=O)n(CC(=O)O)ccc3c2)cc1
IC50 [3]: 4.2 µM

N=C(N)c1ccc(COc2ccc3c(c2)CCC(CC(=O)O)O3)cc1 (stereo unspecified)
IC50 (Homo sapiens [2]): 2.5 µM
IC50 [3]: 0.039 µM

CCOC(=O)Cn1ccc2cc(NC(=O)c3ccc(C(=N)N)cc3)ccc2c1=O
Cmax [4]: 0.177 µg/mL
AUC [5]: 0.543 µg·h/mL

CCOC(=O)Cc1cc2ccc(NC(=O)c3ccc(C(=N)N)cc3)cc2cn1
Cmax [4]: 0.469 µg/mL
AUC [5]: 1.58 µg·h/mL

N=C(N)c1ccc(COc2ccc3c(c2)CN(CC(=O)O)C3=O)cc1
IC50 [3]: 1.2 µM

N=C(N)c1ccc(C(=O)Nc2ccc3c(c2)CCC(CC(=O)O)C3)cc1 (stereo unspecified)
IC50 (Homo sapiens [1]): 0.19 µM
IC50 (Homo sapiens [2]): 0.067 mg/L
AUC [6]: 0.903 µg·h/mL
Cmax [7]: 0.252 µg/mL

CCOC(=O)CC1CCc2cc(NC(=O)c3ccc(C(=N)N)cc3)ccc2C1 (stereo unspecified)
Cmax [8]: 5.05 µg/mL
AUC [6]: 3.7 µg·h/mL
AUC [9]: 15.9 µg·h/mL
Cmax [7]: 1.17 µg/mL

N=C(N)c1ccc(COc2ccc(C(=O)NCC(=O)O)cc2)cc1
IC50 [3]: 5 µM

N=C(N)c1ccc(COc2ccc3c(c2)CC(=O)N(CC(=O)O)C3)cc1
IC50 [3]: 5.8 µM

N=C(N)c1ccc(C(=O)Nc2ccc3c(c2)CCN(CC(=O)O)C3)cc1
IC50 (Homo sapiens [1]): 0.06 mg/L
IC50 (Homo sapiens [2]): 0.17 µM

CCOC(=O)CC1CCc2cc(NC(=O)c3ccc(C(=N)N)cc3)ccc2O1 (stereo unspecified)
Cmax [8]: 4.85 µg/mL
AUC [9]: 14.8 µg·h/mL

CCOC(=O)CC1CCc2cc(NC(=O)c3ccc(C(=N)N)cc3)ccc2C1=O (stereo unspecified)
Cmax [8]: 3.63 µg/mL
AUC [6]: 3.99 µg·h/mL
AUC [9]: 11.2 µg·h/mL
Cmax [7]: 1.15 µg/mL

N=C(N)c1ccc(C(=O)Nc2ccc3c(c2)CCN(CC(=O)O)C3=O)cc1
IC50 (Homo sapiens [1]): 0.09 µM
IC50 (Homo sapiens [2]): 0.032 mg/L
AUC [6]: 0.4 µg·h/mL
Cmax [7]: 0.126 µg/mL

N=C(N)c1ccc(C(=O)Nc2ccc3c(c2)CCC(CC(=O)O)O3)cc1 (stereo unspecified)
IC50 (Homo sapiens [1]): 0.027 mg/L
IC50 (Homo sapiens [2]): 0.19 µM
IC50 [3]: 0.002 µM

N=C(N)c1ccc(COc2ccc3c(c2)CCCN(CC(=O)O)C3=O)cc1
IC50 [3]: 0.6 µM

N=C(N)c1ccc(COc2ccc3c(c2)CCC(CC(=O)O)C3=O)cc1 (stereo unspecified)
IC50 (Homo sapiens [2]): 0.45 µM
IC50 [3]: 0.027 µM

N=C(N)c1ccc(COc2ccc3c(c2)CCC(CC(=O)O)C3)cc1 (stereo unspecified)
IC50 (Homo sapiens [2]): 33 µM
IC50 [3]: 0.26 µM

N=C(N)c1ccc(COc2ccc3c(c2)CCN(CC(=O)O)C3)cc1
IC50 (Homo sapiens [2]): 0.33 µM

From ChEMBL document CHEMBL1132483, “Fused bicyclic Gly-Asp beta-turn mimics with specific affinity for GPIIb-IIIa” (J Med Chem, 1999)
